Tests used:
[1] = molecular target: GABA-A receptor; anion channel (Rattus norvegicus) (UniProt O09028+P15431+P18506+P18508+P19969+P20236+P23574+P23576+P28471+P28473+P30191+P62813+P63079+P63138+Q91ZM7+Q9ES14); experiment: Antagonism of mercaptopropionic acid (MPA) induced convulsions in mouse; type: functional, organism-based
Mus musculus [2] = experiment: Activity tested to antagonise cyclic GMP after administration of isoniazid in mouse brain; type: functional
[3] = Ability to displace [3H]flunitrazepam ([3H]-FNP) binding to mouse brain after intraperitoneal administration at a dose 320 umol/kg; type: functional, organism-based; details: at 320 µmol/kg
In short: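 Mice in groups of five got test agent or vehicle ip 1 h before iv [3H]FNP at 200 μCi/kg, then were killed 20 min later by cervical dislocation. Brains were frozen and homogenized in 40 volumes of ice-cold 50 mM Tris-HCl pH 7.7. Triplicate samples were filtered on glass fiber, washed with cold buffer and counted. Bound label is expressed as % of vehicle-treated mice.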

P23576 = experiment: Administered at a dose 320 umol/kg intraperitoneally before [3H]Flunitrazepam ([3H]-FNP) in mouse brain expressed as percent of control; type: functional, tissue-based
In short: (§1)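 Mice in groups of five received test compound or vehicle ip 1 h before 200 μCi/kg [3H]FNP iv and were killed 20 min later. Brains were homogenized in 40 volumes of ice-cold 50 mM Tris-HCl pH 7.7. Triplicate 1.0-mL samples were filtered on glass fiber, washed with cold buffer and counted. Bound FNP is given as % of vehicle-treated mice.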

Mus musculus [4] = experiment: Compound was tested for enhancement of [3H]Flunitrazepam ([3H]FNP) binding to mouse brain after intraperitoneal administration at a dose 32uM/kg, expressed as percent of control; type: functional; in short: as §1
Mus musculus [5] = experiment: Activity to antagonise mercaptopropionic acid (MPA) induced convulsions in mouse after subcutaneous administration; type: functional; details: sc
In short: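 Male Swiss CD mice (17–21 g), fasted 18 h, in groups of five. […] One hour later MPA 32 mg/kg ip. Protection meant no convulsions during 10 min of observation.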

[6] = Toxicity was measured in mouse by intraperitoneal administration; value ranges from 32-100; details: in vivo, ip
In short: (§2)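 Mouse LD50 in mg/kg after sc or ip dosing, by the route named in each line.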

Mus musculus [7] = experiment: Compound was tested for enhancement of [3H]Flunitrazepam ([3H]FNP) binding to mouse brain after intraperitoneal administration at a dose 10uM/kg, expressed as percent of control; type: functional; in short: as §1
Mus musculus [8] = experiment: Compound was tested for enhancement of [3H]flunitrazepam ([3H]-FNP) binding to mouse brain after intraperitoneal administration at a dose 3.2uM/kg, expressed as percent of control; type: functional; in short: as §1
[9] = Toxicity measured in mouse by subcutaneous administration; type: organism-based; details: in vivo, sc; in short: as §2
Mus musculus [10] = experiment: Activity to antagonise cyclic GMP after administration of isoniazid in mouse brain; value ranges from 1-3.2; type: functional
Mus musculus [11] = experiment: Activity to antagonise cyclic GMP after administration of isoniazid in mouse brain; value ranges from 3.2-10; type: functional
[12] = Toxicity was measured in mouse by intraperitoneal administration; details: in vivo, ip; in short: as §2

Chain of P23576 (P23576 whole entry): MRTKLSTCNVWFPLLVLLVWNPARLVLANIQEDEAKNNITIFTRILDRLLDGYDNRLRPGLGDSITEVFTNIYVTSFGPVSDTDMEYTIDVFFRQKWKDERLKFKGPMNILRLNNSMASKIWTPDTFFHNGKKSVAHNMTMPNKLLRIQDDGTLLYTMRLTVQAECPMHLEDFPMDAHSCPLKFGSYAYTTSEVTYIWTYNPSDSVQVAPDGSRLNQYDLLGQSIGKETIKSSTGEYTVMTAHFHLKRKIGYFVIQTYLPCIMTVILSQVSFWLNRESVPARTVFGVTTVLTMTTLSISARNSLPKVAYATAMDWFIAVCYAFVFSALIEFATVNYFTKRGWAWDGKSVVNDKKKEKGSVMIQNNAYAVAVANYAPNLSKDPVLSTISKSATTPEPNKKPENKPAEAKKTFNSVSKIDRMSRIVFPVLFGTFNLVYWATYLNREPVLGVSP

| Structure (SMILES) | ED50 [1] [mg/kg] | further results |
| --- | --- | --- |
| COc1ccc(N2C(=O)/C(=C(/C)N(C)C)c3ccccc32)cc1Cl | 2.8 | – |
| COc1cccc(N2C(=O)/C(=C\N(C)C)c3ccccc32)c1 | 27.9 | ED50 (Mus musculus [2]): < 10 mg/kg; [3H]flunitrazepam binding [3]: 217% |
| CN(C)/C=C1\C(=O)N(c2cccc(C#N)c2)c2ccccc21 | > 100 | [3H]flunitrazepam binding [3]: 192% |
| CN(C)/C=C1\C(=O)N(c2ccccc2)c2cc(Cl)ccc21 | > 100 | – |
| O=C1/C(=C2/CCCN2Cc2ccccc2)c2ccccc2N1c1cccc(Cl)c1 | > 100 | Control (P23576): 149% |
| C/C(=C1/C(=O)N(c2cccc(Cl)c2)c2ccccc21)N(C)C | 13.3 | ED50 (Mus musculus [2]): 1 mg/kg |
| COc1c(C)cc(N2C(=O)/C(=C\N(C)C)c3ccccc32)cc1Cl | 15.3 | – |
| COc1ccc(N2C(=O)/C(=C\N(C)C)c3ccccc32)cc1 | 48.2 | [3H]flunitrazepam binding [3]: 153% |
| CCOc1cccc(N2C(=O)/C(=C\N(C)C)c3ccccc32)c1 | 27.9 | – |
| COc1ccc(N2C(=O)/C(=C\N(C)C)c3ccccc32)cc1Cl | 7.2 | [3H]flunitrazepam binding [3]: 244% |
| CN(C)/C=C1\C(=O)N(c2ccc(N(C)C)cc2)c2ccccc21 | > 100 | – |
| COc1ccc2c(c1)/C(=C/N(C)C)C(=O)N2c1cccc(Cl)c1 | > 100 | – |
| CN1CCC/C1=C1/C(=O)N(c2cccc(C#N)c2)c2ccccc21 | > 100 | Control (P23576): 121% |
| CN(C)/C=C1\C(=O)N(c2cc(Cl)ccc2Cl)c2ccccc21 | > 100 | ED50 (Mus musculus [2]): ~10 mg/kg; [3H]flunitrazepam binding [3]: 147% |
| CN(C)C(=O)c1cccc(N2C(=O)/C(=C3/CCCN3C)c3ccccc32)c1 | > 100 | Control (P23576): 164% |
| CN(C)/C=C1\C(=O)N(c2cccc(O)c2)c2ccccc21 | > 100 | – |
| CCO/C=C1\C(=O)N(c2cccc(Cl)c2)c2ccccc21 | > 100 | – |
| CN(C)/C=C1\C(=O)N(c2cccc(Cl)c2)c2ccc(Cl)cc21 | > 100 | – |
| O=C1/C(=C\N2CCOCC2)c2ccccc2N1c1cccc(Cl)c1 | > 100 | [3H]flunitrazepam binding [3]: 121% |
| CN(C)/C=C1\C(=O)N(c2cccc(-c3ccccc3)c2)c2ccccc21 | > 100 | – |
| C/N=C\c1c(O)n(-c2cccc(Cl)c2)c2ccccc12 | > 100 | [3H]flunitrazepam binding [3]: 119% |
| CN(C)/C=C1\C(=O)N(c2cccc(Br)c2)c2ccccc21 | > 100 | – |
| CC(=N)c1c(O)n(-c2ccccc2)c2cc(Cl)ccc12 | > 56 | – |
| COc1ccc(N2C(=O)/C(=C\N(C)C)c3ccccc32)cc1C | 9.1 | – |
| CC(=N)c1c(O)n(-c2cccc(Cl)c2)c2ccccc12 | > 100 | [3H]flunitrazepam binding [3]: 103% |
| CN(/C=C1\C(=O)N(c2cccc(Cl)c2)c2ccccc21)Cc1ccccc1 | > 100 | Control (P23576): 135% |

| Structure (SMILES) | ED50 [1] [mg/kg] | further results |
| --- | --- | --- |
| COc1ccc(N2C(=O)/C(=C3/CCCN3C)c3ccccc32)cc1Cl | – | Control (Mus musculus [4]): 159%; ED50 (Mus musculus [5]): 3.6 mg/kg; Control (P23576): 220%; LD50 [6]: 32 mg/kg; Control (Mus musculus [7]): 128%; Control (Mus musculus [8]): 115%; LD50 [9]: ≥ 320 mg/kg |
| O=C1/C(=C\N2CCCC2)c2ccccc2N1c1cccc(Cl)c1 | > 100 | – |
| CSc1ccc(N2C(=O)/C(=C\N(C)C)c3ccccc32)cc1 | 56 | – |
| COc1ccc(N2C(=O)/C(=C(/C)N(C)C)c3ccccc32)cc1 | > 100 | – |
| CN(C)/C=C1\C(=O)N(c2ccc(Cl)cc2)c2ccccc21 | > 100 | – |
| COc1ccc(N2C(=O)/C(=C(/C)N(C)C)c3ccccc32)cc1F | > 100 | [3H]flunitrazepam binding [3]: 157% |
| N=Cc1c(O)n(-c2cccc(Cl)c2)c2ccccc12 | 22.1 | [3H]flunitrazepam binding [3]: 134% |
| Oc1c(C2=NCCCCC2)c2ccccc2n1-c1ccccc1 | > 100 | – |
| COc1ccc(N2C(=O)/C(=C\N(C)C)c3ccccc32)cc1OC | > 100 | ED50 (Mus musculus [2]): < 10 mg/kg; [3H]flunitrazepam binding [3]: 138% |
| COc1ccc(-n2c(O)c(C3=NCCC3)c3ccccc32)cc1F | 56 | – |
| CN(C)/C=C1\C(=O)N(c2cccc(Cl)c2)c2ccccc21 | 26.1 | ED50 (Mus musculus [10]): 1 mg/kg |
| CN(C)/C=C1\C(=O)N(c2cccc(C(F)(F)F)c2)c2ccccc21 | 22.2 | [3H]flunitrazepam binding [3]: 131% |
| CN(C)/C(=C1\C(=O)N(c2cccc(Cl)c2)c2ccccc21)c1ccccc1 | > 100 | – |
| Cc1cccc(N2C(=O)/C(=C\N(C)C)c3ccccc32)c1 | 14.1 | [3H]flunitrazepam binding [3]: 184% |
| Cc1ccc(N2C(=O)/C(=C\N(C)C)c3ccccc32)cc1 | 56 | – |
| CN1CCC/C1=C1/C(=O)N(c2ccccc2)c2cc(Cl)ccc21 | > 100 | Control (P23576): 158% |
| CCC/N=C/c1c(O)n(-c2cccc(Cl)c2)c2ccccc12 | > 56 | – |
| CN(C)/C=C1\C(=O)N(c2cc(Cl)cc(Cl)c2)c2ccccc21 | > 100 | [3H]flunitrazepam binding [3]: 153% |
| CN(C)/C=C1\C(=O)N(c2cccc(C=O)c2)c2ccccc21 | > 100 | – |
| Cc1ccccc1N1C(=O)/C(=C\N(C)C)c2ccccc21 | 18 | – |
| CN1CCC/C1=C1/C(=O)N(c2ccccc2)c2cccc(Cl)c21 | > 100 | Control (P23576): 190% |
| CN1CCC/C1=C1/C(=O)N(c2ccccc2)c2ccccc21 | > 100 | Control (P23576): 143% |
| CN1CCC/C1=C1/C(=O)N(c2cccc(Cl)c2)c2cc(Cl)ccc21 | > 100 | Control (P23576): 189% |
| CN(C)/C=C1\C(=O)N(c2ccccc2)c2ccccc21 | > 100 | – |
| CN(C)/C=C1\C(=O)N(c2cccc(C(=O)N(C)C)c2)c2ccccc21 | > 100 | – |
| CCN(/C=C1\C(=O)N(c2cccc(Cl)c2)c2ccccc21)CC | 18 | – |

| Structure (SMILES) | ED50 [1] [mg/kg] | further results |
| --- | --- | --- |
| O=C1/C(=C2/CCCN2Cc2ccc(Cl)cc2)c2ccccc2N1c1cccc(Cl)c1 | > 100 | Control (P23576): 131% |
| CN(/C=C1\C(=O)N(c2cccc(Cl)c2)c2ccccc21)c1ccccc1 | > 100 | [3H]flunitrazepam binding [3]: 133% |
| C/C(=C1/C(=O)N(c2ccccc2)c2cc(Cl)ccc21)N1CCCC1 | > 56 | [3H]flunitrazepam binding [3]: 213% |
| CN(C)/C=C1\C(=O)N(c2cccc(F)c2)c2ccccc21 | 39.9 | – |
| C/C(=C1/C(=O)N(c2ccccc2)c2cc(Cl)ccc21)N(C)C | 35.9 | – |
| N=C(c1c(O)n(-c2cccc(Cl)c2)c2ccccc12)C(F)(F)F | > 56 | – |
| CN(C)/C=C1\C(=O)N(c2ccccc2Cl)c2ccccc21 | > 100 | ED50 (Mus musculus [11]): 3.2 mg/kg |
| COc1ccc(N2C(=O)/C(=C3/CCCN3C)c3ccccc32)cc1F | 5.6 | Control (P23576): 225% |
| CN(C)/C=C1\C(=O)N(c2cccc([N+](=O)[O-])c2)c2ccccc21 | > 100 | [3H]flunitrazepam binding [3]: 171% |
| CN(C)/C=C1\C(=O)N(c2cccc(Cl)c2)c2c(Cl)cccc21 | > 100 | [3H]flunitrazepam binding [3]: 169% |
| C/C(=C1/C(=O)N(c2cccc(C)c2)c2ccccc21)N(C)C | 17.8 | – |
| O=C1/C(=C\N2CCCCC2)c2ccccc2N1c1cccc(Cl)c1 | > 56 | [3H]flunitrazepam binding [3]: 131% |
| CCN1CCC/C1=C1/C(=O)N(c2cccc(Cl)c2)c2ccccc21 | > 100 | Control (P23576): 164% |
| CCCN(/C=C1\C(=O)N(c2cccc(Cl)c2)c2ccccc21)CCC | > 100 | – |
| CN1CCCC/C1=C1/C(=O)N(c2cccc(Cl)c2)c2ccccc21 | > 100 | Control (P23576): 135% |
| COc1ccc(Cl)cc1N1C(=O)/C(=C\N(C)C)c2ccccc21 | > 100 | [3H]flunitrazepam binding [3]: 149% |
| COc1ccc(N2C(=O)/C(=C\N(C)C)c3ccccc32)cc1F | 6.6 | [3H]flunitrazepam binding [3]: 194% |
| NC(=O)CCC/N=C(\c1ccc(Cl)cc1)c1cc(F)ccc1O [PROGABIDE] | > 100 | LD50 [12]: ~1000 mg/kg; ED50 (Mus musculus [2]): < 32 mg/kg; LD50 [9]: > 1000 mg/kg |
| CN(C)/C=C1\C(=O)N(c2cccc(Cl)c2)c2cc(Cl)ccc21 | > 100 | – |
| CN1CCC/C1=C1/C(=O)N(c2ccc(Cl)cc2)c2ccccc21 | > 56 | Control (P23576): 127% |
| Oc1c(C2=NCCCCC2)c2ccccc2n1-c1cccc(Cl)c1 | > 100 | Control (P23576): 138% |
| CN(C)/C=C1\C(=O)N(c2cccc(Cl)c2)c2cccc(Cl)c21 | > 100 | – |
| O=C1/C(=C\n2ccnc2)c2ccccc2N1c1cccc(Cl)c1 | > 100 | Control (P23576): 139% |
| O=C1/C(=C2/CCCN2c2ccccc2)c2ccccc2N1c1cccc(Cl)c1 | > 100 | Control (P23576): 125% |
| CCc1cccc(N2C(=O)/C(=C\N(C)C)c3ccccc32)c1 | 14.1 | – |
| Oc1c(/C=N/Cc2ccccc2)c2ccccc2n1-c1cccc(Cl)c1 | > 100 | – |

From ChEMBL document CHEMBL1124397, “A novel class of "GABAergic" agents: 1-aryl-3-(aminoalkylidene)oxindoles” (J Med Chem, 1989)
